# Source: PubChem
# Shown are actives, neighbours in structure and some others; about 2.5% of the full set was active somewhere.
# UCH37 DUB inh = inhibitors of human UCH37 deubiquitinase, primary screen, biochemical, Ub-AMC cleavage, fluorescence; Ubiquitin carboxyl-terminal hydrolase isozyme L5 (Homo sapiens), Q9Y5K5; purified proteasome/UCH37; inhibition, % (concentration not given with the values); 330,000 compounds, 0.33% hits; AID 588478, 2011;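 active means mean inhibition over replicate wells above about 20%, limit read from the data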;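 further: 0% = compound-free wells with enzyme and 100% = wells lacking proteasome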
#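 Test system – human UCH37 enzyme supplied as purified proteasome complex · Incubation – 30 min preincubation with enzyme, 25 min cleavage at room temperature · Detection – AMC fluorescence from Ub-AMC cleavage, excitation 355 nm, emission 460 nm · Benchmarks – no-proteasome wells (full inhibition) and compound-free wells (no inhibition)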
# MEKK2mut PB1 HTS = MEK5 binding signal on mutant MEKK2 PB1, primary screen, biochemical, multiplex bead flow cytometry, Alexa488-MEK5; Alexa488-MEK5 binding to MEKK2 mutant; percent response, % at 10 µM; 290,000 compounds, 0.35% hits; AID 1530, 2009; in the data active means percent response above about 24%, passing the limit was not always enough
# T cell modulator = modulators of CD8 T cell-vesicle binding, primary screen, mouse 2C CD8+ T cells, flow cytometry. 2C CD8+ T cell-vesicle binding; stronger effect = lower value. response (vesicle binding), % at 7 µM. 330,000 compounds, 0.068% hits. AID 2052, 2009;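 active means response, share of CD8 T cells binding vesicles, and their 90th percentile fluorescence all below set limits, cut at about 80% in these data, passing the limit was not always enough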;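 further: values below 100% mean blocked vesicle binding to the CD8+ T cells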
#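 Assay system: 2C TCR transgenic mouse naive CD8+ T cells, MACS-purified | Read-out: CD8+ gate FL2 mean fluorescence as % of same-row positive control | Signal: High-throughput flow cytometry with anti-B7-1 and anti-CD8 staining | Timing: Binding step 1.5 h, 37 °C, antibody labelling 20 min, ice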
# MEKK3 PB1 HTS = modulators of MEKK3-MEK5 PB1 binding, primary screen, biochemical, wildtype MEKK3, multiplex bead flow cytometry, Alexa488-MEK5; Mitogen-activated protein kinase kinase kinase 3 (Homo sapiens), Q99759; bead-based flow cytometry, Alexa488-MEK5 binding to MEKK3; actives lie on both sides; 0 = blocked by unlabeled MEK5, 100 = vehicle; binding response (% of control), % at 10 µM; 290,000 compounds, 1.4% hits;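 active means binding response more than 3 SD above or below the average of its plate-row segment, actives on both sides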;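 further: Alexa488 bead fluorescence after subtracting the streptavidin-only scavenger bead signal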
# Target sequence (Q99759 whole entry, looked up): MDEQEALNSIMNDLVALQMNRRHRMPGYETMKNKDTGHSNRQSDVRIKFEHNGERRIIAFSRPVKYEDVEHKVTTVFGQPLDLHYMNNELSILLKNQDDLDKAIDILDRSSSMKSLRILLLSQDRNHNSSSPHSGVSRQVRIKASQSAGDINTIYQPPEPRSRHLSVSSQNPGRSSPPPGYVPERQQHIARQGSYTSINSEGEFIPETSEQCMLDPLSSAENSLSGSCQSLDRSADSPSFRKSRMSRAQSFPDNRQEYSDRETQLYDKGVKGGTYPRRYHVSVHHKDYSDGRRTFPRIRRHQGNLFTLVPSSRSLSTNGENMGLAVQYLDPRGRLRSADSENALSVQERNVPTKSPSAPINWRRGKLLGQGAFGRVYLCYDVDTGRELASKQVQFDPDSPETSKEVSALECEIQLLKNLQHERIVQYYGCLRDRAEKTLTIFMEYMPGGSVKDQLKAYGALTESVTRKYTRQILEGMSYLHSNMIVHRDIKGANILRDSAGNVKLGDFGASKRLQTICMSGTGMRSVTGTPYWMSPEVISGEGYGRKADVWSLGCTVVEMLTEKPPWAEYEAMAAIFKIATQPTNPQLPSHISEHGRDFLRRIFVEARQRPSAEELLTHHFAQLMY
# Rce1 inh = yeast Rce1p protease inhibitors, primary screen, biochemical, fluorescence, cell-free homogeneous. CAAX prenyl protease 2 (Saccharomyces cerevisiae (strain ATCC 204508 / S288c)), Q03530. calls only. yeast membranes, quenched prenylated peptide cleavage fluorescence. 290,000 compounds, 0.27% hits. AID 2563, 2010;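 active means fall in fluorescence gain of 50% or more versus controls, with final raw signal at or below 3038400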;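 further: plate controls were neutral control wells for no effect and wells lacking membranes for full effect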
# MEKK2wt PB1 HTS = modulators of MEK5 binding to wildtype MEKK2, primary screen, biochemical, multiplex bead flow cytometry, Alexa488-MEK5; Mitogen-activated protein kinase kinase kinase 2 (Homo sapiens), Q9Y2U5; Alexa488-MEK5 binding to MEKK2 WT; actives lie on both sides; binding response (% of control), % at 10 µM; 290,000 compounds, 1.1% hits; in the data active means binding response below about 67% or above about 130%
# MEKK2wt confirm = modulators of MEK5 binding to wildtype MEKK2, confirmation, biochemical, single concentration, multiplex bead flow cytometry; shares compounds with MEKK3 PB1 HTS; Alexa488-MEK5 binding to MEKK2 WT; actives lie on both sides; 5,900 compounds, 2.4% hits; binding response (% of control), % at 10 µM; AID 1892, 2009; in the data active means binding response below about 16% or above about 210%; inactive means in between
# MEKK2mut-MEK5 = mutant MEKK2 PB1-MEK5 binding signal retest – biochemical, single concentration, multiplex bead flow cytometry, confirmation. percent response, % at 10 µM. 5,900 compounds, 2% hits. AID 1893, 2009. shares compounds with MEKK3 PB1 HTS. Alexa488-MEK5 binding to MEKK2 mutant; in the data active means percent response mostly above about 71%, no sharp cut-off; inactive means mostly below about 38%;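 further: higher means compound restores mutant binding toward wildtype level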
# MEKK3-MEK5 inh = MEKK3 wild-type PB1 binding to MEK5, inhibitors, confirmation, biochemical, bead multiplex flow cytometry, single concentration, wildtype | shares compounds with MEKK3 PB1 HTS | Alexa488-MEK5 binding to MEKK3; stronger effect = lower value | binding response (% of control), % at 10 µM | 5,900 compounds, 1.8% hits | AID 1894, 2009;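 active means binding response below 72% of control, or above a set upper limit, though filed actives all read lower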;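 further: 100% = DMSO only wells and 0% = binding blocked by excess unlabeled MEK5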
# Active calls of the source: *; i = inactive; x = no result shown; ! = repeats disagree; [ ] = remark or other dose.
SMILES,UCH37 DUB inh,MEKK2mut PB1 HTS,T cell modulator,MEKK3 PB1 HTS,Rce1 inh,MEKK2wt PB1 HTS,MEKK2wt confirm,MEKK2mut-MEK5,MEKK3-MEK5 inh
OCC1(Cc2cccc(C(F)(F)F)c2)CCN(Cc2cc3ccccc3o2)CC1,2.9,8.0,217.2,106.0,i,122.0,x,x,x
Cc1ccccc1C(=O)NN=C1SCC(=O)N1Cc1ccco1,2.3,x,x,x,x,x,x,x,x
O=C(NCc1ccco1)c1cccs1,5.8,-11.0,185.8,77.0*[inhibitor],i,84.0,100.0,-1.0,97.0
CC[n+]1c(/C=C2\Sc3ccccc3N2C)ccc2cccc(C)c21,23.5*,76.0*,x,47.0*[inhibitor],i,x,41.0,-21.0,83.0
O=C(NCc1nc(-c2ccccc2)no1)c1cccs1,3.5,-39.0,230.3,0.0*[inhibitor],i,-4.0*[inhibitor],95.0,0.0,99.0
O=C(NN=Cc1cccc(F)c1)c1ccc(Cl)cc1,3.7,x,x,x,x,x,x,x,x
O=C(C1CCCO1)N1CCN(c2ccccn2)CC1 (stereo not drawn),3.0,-3.0,175.5,73.0*[inhibitor],i,82.0,100.0,-1.0,102.0
COc1ccccc1NC(C)C(=O)NN=Cc1cccs1 (stereo not drawn),4.7,x,x,x,x,x,x,x,x
CCOC(=O)c1c(C)[nH]c(C(=O)COC(=O)COc2ccccc2C=O)c1C,4.5,-2.0,204.2,70.0*[inhibitor],i,91.0,98.0,2.0,101.0
COc1ccc(/C=N/NC(=O)c2cc(OC)c(OC)c(OC)c2)cc1CN1CCc2cc(OC)c(OC)cc2C1C (stereo not drawn),x,13.0,241.4,102.0,i,136.0,x,x,x
O=C1S/C(=C\c2ccc(O)c([N+](=O)[O-])c2)C(=O)N1c1ccccc1Cl,x,-8.0,350.1,74.0*[inhibitor],i,81.0,102.0,1.0,103.0
COc1ccc(C(=O)CSc2nnc(NC(=O)C3CC(=O)N(c4ccccc4)C3)s2)cc1 (stereo not drawn),4.5,1.0,213.4,136.0*,i,105.0,104.0,9.0,104.0
Cc1ccccc1C(=O)Nc1ccc(C(=O)N/N=C/c2ccncc2)cc1,x,-27.0,205.3,67.0,i,73.0,x,x,x
Cc1cc(-c2nn(-c3ccccc3F)cc2CNCCc2cnc[nH]2)c(C)s1,3.7,39.0,293.7,112.0,i,148.0*,130.0,17.0,106.0
Cc1ccc[n+](-c2[nH]c(=O)sc2C=N/N=C(\[O-])c2cccnc2)c1,2.4,x,x,x,x,x,x,x,x
CCOc1ccc(NC(=S)NCCCN2CCN(c3ccc(OC)cc3)CC2)cc1,1.0,8.0,389.4,115.0,i,140.0*,138.0,29.0,102.0
COc1ccc(C2NCCc3c2[nH]c2ccccc32)cc1CN1CCc2cc(OC)c(OC)cc2C1C (stereo not drawn),3.5,20.0,x,107.0,i,172.0*,216.0*,81.0*,117.0
O=C(O)Cc1ccc(N=Nc2c(O)c(C(=O)O)cc3ccccc23)cc1,19.4,4.0,382.6,99.0,i,91.0,x,x,x
Cc1sc(NC(=O)c2ccccc2)c(C(c2ccccn2)N2CCN(CCO)CC2)c1C (stereo not drawn),3.5,0.0,439.4,140.0*,i,111.0,1.0*[inhibitor],-29.0,2.0*
CN(C)Cc1c(C(=O)NN=Cc2cccnc2)nnn1-c1nonc1N,0.8,x,x,x,x,x,x,x,x
Cc1nnc(SCC(=O)Nc2sc3c(c2C#N)CCCC3)[nH]c1=O,3.2,12.0,220.6,104.0,i,104.0,x,x,x
CC(CC(=O)NCc1ccc(Cl)cc1)=NNC(=O)c1ccccc1F,1.1,x,x,x,x,x,x,x,x
CNC(=O)NC(=O)CSc1ccc(NC(C)=O)cc1,4.9,8.0,478.9,128.0*,i,125.0,105.0,3.0,99.0
Cc1ccc(-c2cc3nc(-c4ccc(Br)cc4)cc(N)n3n2)cc1,-45.3,2.0,271.0,134.0*,i,121.0,100.0,1.0,102.0
Cc1cc(C)cc(N(C(=O)C2CCCC2)C2C=CS(=O)(=O)C2)c1 (stereo not drawn),-0.2,-13.0,740.5,76.0*[inhibitor],i,78.0,105.0,7.0,106.0
SMILES,UCH37 DUB inh,MEKK2mut PB1 HTS,T cell modulator,MEKK3 PB1 HTS,Rce1 inh,MEKK2wt PB1 HTS,MEKK2wt confirm,MEKK2mut-MEK5,MEKK3-MEK5 inh
CCN(CC)c1ccc(C(=O)NN=C(C)c2ccc(OC)c(OC)c2)cc1,9.6,x,x,x,x,x,x,x,x
CC(=NNc1ccccn1)c1ccc(N2CCOCC2)cc1,6.6,x,x,x,x,x,x,x,x
Cc1nc(N)nc(NN=Cc2c(F)cccc2Cl)n1,4.4,x,x,x,x,x,x,x,x
CC(=O)Nc1cccc(C(C)=NNC(=O)c2c(-c3ccccc3Cl)noc2C)c1,3.7,x,x,x,x,x,x,x,x
NC1=NC[C@H](Cc2ccccc2)N1CCCCC1CCCCC1,2.0,13.0,168.8,111.0,i,151.0*,132.0,13.0,106.0
Cc1cc(N/N=C/c2ccc(Cl)cc2)nc(NCc2ccccc2)n1,x,54.0*,362.2,107.0,i,186.0*,173.0,51.0,110.0
COc1cccc(/C=N/NC(=O)C(=O)Nc2ccccc2OC(F)(F)C(F)F)c1,x,1.0,i,149.0*,i,111.0,104.0,7.0,104.0
COc1ccc(/C=C2\Sc3ccc(C(=O)NC4CC4)cc3N(C)C2=O)cc1OC,4.7,-5.0,388.6,102.0,i,99.0,x,x,x
O=C(NC1CCS(=O)(=O)C1)/C(=C\c1ccccc1)NC(=O)c1ccccc1 (stereo not drawn),4.8,0.0,457.9,147.0*,i,108.0,105.0,7.0,106.0
C=C(C)C1CC=C(C)C(=NNC(=O)CCC(=O)Nc2ccc(C)c(C)c2)C1 (stereo not drawn),1.5,x,x,x,x,x,x,x,x
COC(=O)[C@@H]1CC[C@H](C)[C@@H](c2ccc(C)cc2)N1C(=O)c1ccc(C=NOC[C@@H](O)[C@H]2O[C@@H]3OC(C)(C)O[C@@H]3[C@H]2O)cc1,3.0,x,x,x,x,x,x,x,x
COc1ccc(Nc2c3c(nc4c(-c5ccccc5)c(C)nn24)CCC3)cc1,-103.5,0.0,242.5,128.0*,i,116.0,98.0,0.0,106.0
O=C1c2ccccc2C(=O)N1OCCOCCOCCON1C(=O)c2ccccc2C1=O,-3.1,-3.0,612.7,82.0,i,85.0,x,x,x
